Measured values taken from ChEMBL document CHEMBL1157570, “Development of potent and selective inhibitors of ecto-5'-nucleotidase based on an anthraquinone scaffold” (J Med Chem, 2010).

How the values were obtained:
[1] = target: T1, Ectonucleoside triphosphate diphosphohydrolase 2 (Rattus norvegicus, UniProt O35795); test: Inhibition of rat NTPdase2 by capillary electrophoresis method
T1 sequence (O35795 whole entry): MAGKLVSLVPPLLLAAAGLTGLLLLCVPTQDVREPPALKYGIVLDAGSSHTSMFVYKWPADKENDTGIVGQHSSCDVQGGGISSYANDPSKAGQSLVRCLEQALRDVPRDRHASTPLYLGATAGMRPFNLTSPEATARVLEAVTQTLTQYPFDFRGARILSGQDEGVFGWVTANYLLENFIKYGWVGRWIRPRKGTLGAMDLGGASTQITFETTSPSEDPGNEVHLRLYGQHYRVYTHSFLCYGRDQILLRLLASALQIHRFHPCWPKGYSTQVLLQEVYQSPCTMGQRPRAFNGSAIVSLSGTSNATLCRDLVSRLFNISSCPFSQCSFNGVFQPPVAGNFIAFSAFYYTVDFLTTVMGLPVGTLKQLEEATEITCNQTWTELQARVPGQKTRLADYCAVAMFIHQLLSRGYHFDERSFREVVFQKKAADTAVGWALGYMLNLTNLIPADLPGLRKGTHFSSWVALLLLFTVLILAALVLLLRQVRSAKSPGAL

P2Y purinoceptor 6 = P2Y purinoceptor 6 (Rattus norvegicus, UniProt Q63371); test: Antagonist activity at rat P2Y6 receptor expressed in astrocytoma cells assessed as inhibition of intracellular calcium mobilization; type: functional, cell-based
In short: (§1)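 Astrocytoma cells stably expressing the receptor, loaded with Fura-2 AM. Cells preincubated with test agent for at least 20 min, then challenged with 1 μM UTP (P2Y2), 3 μM UTP (P2Y4) or 3 μM UDP (P2Y6). Ca2+ fluorescence read at ex 320/em 520 nm. Full curves (7-8 concentrations over 3 log units) run when inhibition exceeded 40% at 10 μM. Three experiments, each in triplicate.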

5'-nucleotidase = target: T2, 5'-nucleotidase (Rattus norvegicus, UniProt P21588); test: Inhibition of rat ecto-5'-nucleotidase expressed in Sf9 cells by capillary electrophoresis method
T2 sequence (P21588 whole entry): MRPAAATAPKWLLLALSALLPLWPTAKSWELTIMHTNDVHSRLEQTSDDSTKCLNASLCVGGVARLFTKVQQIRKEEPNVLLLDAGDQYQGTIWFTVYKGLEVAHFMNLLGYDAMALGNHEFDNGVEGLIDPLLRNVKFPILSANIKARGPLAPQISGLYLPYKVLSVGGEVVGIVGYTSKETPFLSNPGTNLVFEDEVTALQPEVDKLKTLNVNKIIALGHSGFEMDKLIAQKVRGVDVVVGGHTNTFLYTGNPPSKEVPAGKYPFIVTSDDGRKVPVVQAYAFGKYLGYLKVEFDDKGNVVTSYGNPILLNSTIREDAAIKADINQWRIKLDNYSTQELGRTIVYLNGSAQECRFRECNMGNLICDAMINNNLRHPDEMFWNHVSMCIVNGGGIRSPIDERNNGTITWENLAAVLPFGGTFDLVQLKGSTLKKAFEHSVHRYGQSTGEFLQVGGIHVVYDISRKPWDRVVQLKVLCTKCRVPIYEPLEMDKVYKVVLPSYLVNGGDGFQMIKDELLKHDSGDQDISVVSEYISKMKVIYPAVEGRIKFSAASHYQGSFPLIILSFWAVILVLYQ
In short: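 Rat eN, GST-fused, made in Sf9 cells and purified on GSH-agarose. 500 μM AMP in Hepes pH 7.4 with Mg2+/Ca2+, 37 °C for 15 min. Adenosine measured by capillary electrophoresis at 260 nm. Inhibitor at 6-8 concentrations spanning about 3 log units. […] Three experiments, each in duplicate.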

P2Y purinoceptor 4 = P2Y purinoceptor 4 (Homo sapiens, UniProt P51582); test: Antagonist activity at human P2Y4 receptor expressed in astrocytoma cells assessed as inhibition of intracellular calcium mobilization; type: functional, cell-based; in short: as §1
[2] = target: T3, Ectonucleoside triphosphate diphosphohydrolase 1 (Rattus norvegicus, UniProt P97687); test: Inhibition of rat NTPdase1 by capillary electrophoresis method
T3 sequence (P97687 whole entry): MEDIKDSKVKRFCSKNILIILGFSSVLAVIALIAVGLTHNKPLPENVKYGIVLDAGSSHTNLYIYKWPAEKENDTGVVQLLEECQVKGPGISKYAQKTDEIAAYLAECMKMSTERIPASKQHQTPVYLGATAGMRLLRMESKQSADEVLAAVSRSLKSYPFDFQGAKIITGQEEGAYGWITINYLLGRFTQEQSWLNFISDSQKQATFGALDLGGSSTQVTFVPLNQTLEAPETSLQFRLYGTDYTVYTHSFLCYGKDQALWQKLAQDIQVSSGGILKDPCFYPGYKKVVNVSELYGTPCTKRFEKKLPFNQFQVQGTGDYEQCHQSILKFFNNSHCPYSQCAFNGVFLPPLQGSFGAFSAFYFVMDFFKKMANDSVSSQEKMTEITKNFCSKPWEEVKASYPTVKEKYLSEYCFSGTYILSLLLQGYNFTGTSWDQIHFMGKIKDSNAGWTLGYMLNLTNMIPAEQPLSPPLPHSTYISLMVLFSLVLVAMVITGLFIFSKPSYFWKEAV

[3] = target: T4, Nucleoside triphosphate diphosphohydrolase 3 (Rattus norvegicus, UniProt A6I415); test: Inhibition of rat NTPdase3 by capillary electrophoresis method
T4 sequence (A6I415 whole entry): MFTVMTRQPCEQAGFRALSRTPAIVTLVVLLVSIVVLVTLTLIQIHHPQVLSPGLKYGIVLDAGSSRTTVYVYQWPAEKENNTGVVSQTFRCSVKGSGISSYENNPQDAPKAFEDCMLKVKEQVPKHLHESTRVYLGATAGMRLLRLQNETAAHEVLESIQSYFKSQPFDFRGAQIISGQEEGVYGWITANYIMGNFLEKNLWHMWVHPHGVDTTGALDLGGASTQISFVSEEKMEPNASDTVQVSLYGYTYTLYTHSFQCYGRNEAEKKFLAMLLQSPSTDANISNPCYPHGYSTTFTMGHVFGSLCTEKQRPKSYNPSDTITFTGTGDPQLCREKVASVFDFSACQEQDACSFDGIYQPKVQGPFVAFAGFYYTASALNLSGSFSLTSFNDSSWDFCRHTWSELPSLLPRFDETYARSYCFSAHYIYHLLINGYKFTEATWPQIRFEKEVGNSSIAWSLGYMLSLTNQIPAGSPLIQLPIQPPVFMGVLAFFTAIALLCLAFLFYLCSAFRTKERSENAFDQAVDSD

P2Y purinoceptor 2 = P2Y purinoceptor 2 (Homo sapiens, UniProt P41231); test: Antagonist activity at human P2Y2 receptor expressed in astrocytoma cells assessed as inhibition of intracellular calcium mobilization; type: functional, cell-based; in short: as §1
[4] = Selectivity ratio of Ki for rat ecto-5'-nucleotidase to Ki for human NTPdase1
[5] = target: T5, Ectonucleoside triphosphate diphosphohydrolase 2 (Homo sapiens, UniProt Q9Y5L3); test: Inhibition of human NTPdase2 by capillary electrophoresis method
T5 sequence (Q9Y5L3 whole entry): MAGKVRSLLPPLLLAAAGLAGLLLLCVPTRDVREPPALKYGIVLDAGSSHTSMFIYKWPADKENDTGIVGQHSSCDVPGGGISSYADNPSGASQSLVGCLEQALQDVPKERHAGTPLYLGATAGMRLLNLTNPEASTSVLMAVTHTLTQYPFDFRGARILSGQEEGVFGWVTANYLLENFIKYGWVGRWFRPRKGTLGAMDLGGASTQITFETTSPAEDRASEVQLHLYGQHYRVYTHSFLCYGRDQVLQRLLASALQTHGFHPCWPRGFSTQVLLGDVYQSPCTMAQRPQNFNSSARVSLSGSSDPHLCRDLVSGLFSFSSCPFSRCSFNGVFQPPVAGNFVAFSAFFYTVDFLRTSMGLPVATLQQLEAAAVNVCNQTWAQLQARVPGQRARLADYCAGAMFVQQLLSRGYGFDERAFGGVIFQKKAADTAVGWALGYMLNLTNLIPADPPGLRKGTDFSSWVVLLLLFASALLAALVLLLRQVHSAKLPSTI
In short: (§2)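 Membrane preparations containing human NTPDase1, 2 or 3. Inhibitor added in water or 1% DMSO. Incubated 10 min at 37 °C, stopped at 99 °C for 5 min. Diluted with 20 μM UMP as internal standard, then analysed by capillary electrophoresis. Triplicates in two experiments.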

[6] = target: T6, Ectonucleoside triphosphate diphosphohydrolase 3 (Homo sapiens, UniProt O75355); test: Inhibition of human NTPdase3 by capillary electrophoresis method; in short: as §2
T6 sequence (O75355 whole entry): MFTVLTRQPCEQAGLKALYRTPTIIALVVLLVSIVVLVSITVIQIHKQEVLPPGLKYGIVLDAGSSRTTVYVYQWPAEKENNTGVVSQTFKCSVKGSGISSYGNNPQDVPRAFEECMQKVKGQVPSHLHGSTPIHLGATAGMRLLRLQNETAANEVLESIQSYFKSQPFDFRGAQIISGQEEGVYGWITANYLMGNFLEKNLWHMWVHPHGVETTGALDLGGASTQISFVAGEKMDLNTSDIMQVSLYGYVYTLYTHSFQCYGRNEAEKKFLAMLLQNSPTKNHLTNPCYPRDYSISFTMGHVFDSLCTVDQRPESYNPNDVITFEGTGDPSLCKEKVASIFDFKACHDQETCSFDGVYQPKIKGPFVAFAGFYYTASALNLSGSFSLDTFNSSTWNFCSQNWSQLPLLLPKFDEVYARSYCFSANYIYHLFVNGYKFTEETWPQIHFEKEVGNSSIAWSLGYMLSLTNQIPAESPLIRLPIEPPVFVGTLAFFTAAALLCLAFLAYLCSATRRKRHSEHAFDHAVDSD

[7] = target: T7, Ectonucleoside triphosphate diphosphohydrolase 1 (Homo sapiens, UniProt P49961); test: Inhibition of human NTPdase1 by capillary electrophoresis method; in short: as §2
T7 sequence (P49961 whole entry): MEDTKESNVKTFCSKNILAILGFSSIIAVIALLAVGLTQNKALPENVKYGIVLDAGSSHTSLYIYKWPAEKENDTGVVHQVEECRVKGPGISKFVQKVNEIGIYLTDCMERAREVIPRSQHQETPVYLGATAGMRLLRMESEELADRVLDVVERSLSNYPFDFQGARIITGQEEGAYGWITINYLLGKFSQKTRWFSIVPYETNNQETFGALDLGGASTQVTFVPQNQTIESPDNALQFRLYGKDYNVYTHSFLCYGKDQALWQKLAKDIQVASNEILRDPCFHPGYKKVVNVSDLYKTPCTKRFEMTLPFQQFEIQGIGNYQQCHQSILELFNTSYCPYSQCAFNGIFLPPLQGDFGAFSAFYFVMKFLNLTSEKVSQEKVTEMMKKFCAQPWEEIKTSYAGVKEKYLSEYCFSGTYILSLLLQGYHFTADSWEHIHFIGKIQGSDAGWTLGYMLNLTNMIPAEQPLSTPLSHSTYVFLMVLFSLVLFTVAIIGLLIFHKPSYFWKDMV

Sequence of P2Y purinoceptor 2 (P41231 whole entry): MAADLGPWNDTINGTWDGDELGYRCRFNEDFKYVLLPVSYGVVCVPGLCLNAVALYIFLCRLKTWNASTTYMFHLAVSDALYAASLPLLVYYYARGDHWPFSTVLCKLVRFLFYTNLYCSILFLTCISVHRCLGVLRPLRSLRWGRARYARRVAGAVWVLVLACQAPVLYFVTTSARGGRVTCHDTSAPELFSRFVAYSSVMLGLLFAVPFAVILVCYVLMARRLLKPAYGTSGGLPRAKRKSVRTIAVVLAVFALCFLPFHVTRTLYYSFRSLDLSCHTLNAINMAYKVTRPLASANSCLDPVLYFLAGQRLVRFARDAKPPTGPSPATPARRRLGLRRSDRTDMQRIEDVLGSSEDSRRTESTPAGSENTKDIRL
Sequence of P2Y purinoceptor 4 (P51582 whole entry): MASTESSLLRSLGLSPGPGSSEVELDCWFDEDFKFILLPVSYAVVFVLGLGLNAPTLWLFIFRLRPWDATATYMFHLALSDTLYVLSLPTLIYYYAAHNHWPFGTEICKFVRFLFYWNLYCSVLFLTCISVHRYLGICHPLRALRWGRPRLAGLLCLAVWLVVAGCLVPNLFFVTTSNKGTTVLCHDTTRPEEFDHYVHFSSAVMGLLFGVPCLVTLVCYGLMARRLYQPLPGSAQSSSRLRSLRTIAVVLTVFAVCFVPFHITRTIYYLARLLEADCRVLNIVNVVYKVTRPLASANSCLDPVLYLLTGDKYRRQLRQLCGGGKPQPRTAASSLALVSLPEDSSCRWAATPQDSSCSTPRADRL
Sequence of P2Y purinoceptor 6 (Q63371 whole entry): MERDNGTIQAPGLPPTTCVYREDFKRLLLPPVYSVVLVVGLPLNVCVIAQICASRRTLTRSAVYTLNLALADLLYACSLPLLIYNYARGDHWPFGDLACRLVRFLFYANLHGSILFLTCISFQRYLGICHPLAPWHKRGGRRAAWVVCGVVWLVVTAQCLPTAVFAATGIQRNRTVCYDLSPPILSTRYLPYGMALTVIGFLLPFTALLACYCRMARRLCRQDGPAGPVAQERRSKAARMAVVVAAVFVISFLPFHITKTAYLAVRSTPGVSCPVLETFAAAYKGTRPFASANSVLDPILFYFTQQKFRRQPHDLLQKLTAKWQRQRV

Compound | IC50 (P2Y purinoceptor 6) | Ki (5'-nucleotidase) | IC50 (P2Y purinoceptor 4) | IC50 (P2Y purinoceptor 2) | further results
Nc1c(S(=O)(=O)O)cc(Nc2ccccc2)c2c1C(=O)c1ccccc1C2=O [ACID BLUE 25] | > 10 µM | 15.2 µM | 25.8 µM | 11 µM | Ki [1]: 35.8 µM; Ki [2]: 49.1 µM; Ki [3]: 14.3 µM
Nc1cc(Nc2cc(S(=O)(=O)O)c(N)c3c2C(=O)c2ccccc2C3=O)ccc1S(=O)(=O)O |  | 25.2 µM |  |  | 
Nc1ncnc2c1ncn2[C@H]1O[C@@H](COP(=O)(O)CP(=O)(O)O)[C@H](O)[C@@H]1O |  | 0.00087 µM |  |  | 
Nc1c(S(=O)(=O)O)cc(Nc2ccc(F)cc2C(=O)O)c2c1C(=O)c1ccccc1C2=O | 10 µM | 0.26 µM | > 10 µM | 29.9 µM | Ratio Ki [4]: > 150; Ki [5]: > 200 µM; Ki [6]: > 60 µM; Ki [7]: > 40 µM
Nc1c(S(=O)(=O)O)cc(Nc2ccc(O)cc2)c2c1C(=O)c1ccccc1C2=O | 5.3 µM | 0.62 µM | 2.37 µM | 4.63 µM | Ki [5]: > 200 µM; Ki [7]: 10.7 µM
Nc1c(S(=O)(=O)O)cc(Nc2ccc(Br)cc2)c2c1C(=O)c1ccccc1C2=O |  | 11.3 µM |  |  | 
Nc1ccc(Nc2cc(S(=O)(=O)O)c(N)c3c2C(=O)c2ccccc2C3=O)cc1 |  | 0.297 µM |  |  | 
Nc1c(S(=O)(=O)O)cc(Nc2cccc3cc(S(=O)(=O)O)ccc23)c2c1C(=O)c1ccccc1C2=O |  | 15.3 µM |  |  | 
Nc1c(S(=O)(=O)O)cc(Nc2ccc(F)cc2)c2c1C(=O)c1ccccc1C2=O |  | 5.67 µM |  |  | 
